# Source: PubChem BioAssay
# Calls of active or inactive are those of the source.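 Rule for the calls, unless noted: active = fluorescence slope after compound addition differing from the mean of all tested samples at 99.7% confidence, mostly higher but some lower; inactive = the rest.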
# Experiments:
# [1] = inhibitors of TNFa-induced NFkB p65 translocation, primary screen, imaging, HUVEC, MLSMR starter and 10KST1 sets (AID 438;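 active = inhibition above 20% together with a positive visual image hit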;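 note: compound added about 3h40 before a 20 min TNFalpha stimulation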;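 for inhibition: signal is the nuclear over cytoplasmic p65 intensity ratio per well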); settings: HUVEC TNFa-induced p65 nuclear translocation; cell count: measured here: nuclei count (cytotoxicity indicator), at 2.08 µM; inhibition: at 2 µM, stronger effect = higher value, 0% TNFa-plus-vehicle, 100% no-TNFa wells
# [2] = inhibitors of mutant huntingtin aggregation, primary screen, imaging, exon1htt(103Q)mCFP cells, high-content imaging (AID 483;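 active = visual image review flags a hit and inhibition of aggregation exceeds 20%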;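 note: compound exposure lasted 3 days before fixation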;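 for nuclei count: percent of the per-plate median nuclei count of sample wells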); settings: exon1htt(103Q)mCFP cell line, aggregate imaging, at 2 µM; inhibition of aggregation: stronger effect = higher value; nuclei count: measured here: cell count, toxicity
# [3] = inhibitors of E-selectin induction by TNFa, primary screen, imaging, HUVEC, immunofluorescence, MLSMR starter and 10KST1 sets (AID 487;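 active = visually confirmed hit in the image check and inhibition above 20%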;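 for inhibition: signal is fraction of cell area covered by stained E-selectin grains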;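 for nuclei count: 100% = median nuclei count of all wells on the same plate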); settings: HUVEC TNFalpha-induced E-selectin immunofluorescence imaging, at 2 µM; inhibition: stronger effect = higher value; nuclei count: measured here: cell number, toxicity
# [4] = target: Voltage-gated potassium channel subunit beta-2 (Rattus norvegicus) (UniProt P62483); assay: KvBeta enzyme negative modulators, primary screen, biochemical, NADPH fluorescence (AID 622;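 active = fluorescence slope higher than the sample average by over 3 SD, cut at about -0.22 in these data, passing the limit was not always enough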;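 note: slope of raw intensity against log time taken from 70 to 1610 s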); settings: recombinant KvBeta, 4-cyanobenzaldehyde reduction, at 10 µM, stronger effect = higher value
# Voltage-gated potassium channel subunit beta-2 (Rattus norvegicus), sequence (P62483 whole entry, looked up): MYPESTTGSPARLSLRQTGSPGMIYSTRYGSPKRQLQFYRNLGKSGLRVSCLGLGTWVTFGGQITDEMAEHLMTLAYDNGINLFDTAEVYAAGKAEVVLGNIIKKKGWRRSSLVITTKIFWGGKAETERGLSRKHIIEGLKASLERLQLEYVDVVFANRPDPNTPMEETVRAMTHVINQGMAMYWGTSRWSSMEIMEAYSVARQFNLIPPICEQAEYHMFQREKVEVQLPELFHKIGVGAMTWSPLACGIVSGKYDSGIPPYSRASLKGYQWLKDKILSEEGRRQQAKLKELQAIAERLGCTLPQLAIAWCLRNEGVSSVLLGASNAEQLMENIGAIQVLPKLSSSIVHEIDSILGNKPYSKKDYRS
# [5] = target: Voltage-gated potassium channel subunit beta-2 (Rattus norvegicus) (UniProt P62483); assay: KvBeta positive modulators, primary screen, biochemical, NADPH fluorescence (AID 623;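 active = NADPH fluorescence slope more negative than the mean of all samples by about 3 SD, 99.7% confidence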;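 note: fluorescence intensity change per second fitted from 20 to 320 s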); settings: Recombinant KvBeta, NADPH fluorescence decrease slope, 10 min; at 10 µM; stronger effect = lower value
# [6] = target: Muscarinic acetylcholine receptor M4 (Homo sapiens) (UniProt P08173); assay: compounds altering M4/GIRK thallium flux, either direction, primary screen, M4 allosteric agonist project, cell-based, HEK293 M4/GIRK, BTC-AM (AID 625); settings: at 10 µM, actives lie on both sides;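 note: thallium influx through GIRK channels coupled to M4 in HEK293 cells with BTC-AM dye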
# Muscarinic acetylcholine receptor M4 (Homo sapiens), sequence (P08173 whole entry, looked up): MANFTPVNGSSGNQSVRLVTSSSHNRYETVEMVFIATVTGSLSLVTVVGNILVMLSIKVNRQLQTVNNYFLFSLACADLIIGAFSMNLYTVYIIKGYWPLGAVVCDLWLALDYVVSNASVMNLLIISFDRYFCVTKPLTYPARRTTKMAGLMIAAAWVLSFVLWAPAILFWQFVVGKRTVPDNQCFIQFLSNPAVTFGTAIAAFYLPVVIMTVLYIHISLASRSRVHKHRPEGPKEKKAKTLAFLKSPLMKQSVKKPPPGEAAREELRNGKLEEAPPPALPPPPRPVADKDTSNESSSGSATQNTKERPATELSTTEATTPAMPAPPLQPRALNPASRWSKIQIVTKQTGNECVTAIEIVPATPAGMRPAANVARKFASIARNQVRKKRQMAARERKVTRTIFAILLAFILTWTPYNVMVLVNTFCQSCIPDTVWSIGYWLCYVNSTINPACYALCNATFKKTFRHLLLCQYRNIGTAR
# Procedure, shortened: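 assay system = HEK293 cells with M4 receptor and GIRK channels | medium = pH 7.3 thallium assay buffer | doses = 10 µM final, single point | timing = cells overnight at 37 °C, BTC-AM loading 1 h, reads 2 min total | signal = BTC-AM fluorescence, 1 Hz kinetic reads | read-out = post-addition slope, 15–24 s, of baseline-normalized fluorescence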
# [7] = inhibitors of Sendai virus-induced IRF3 signaling, primary screen, TLR/RLR signaling modifier project, cell-based, Sendai virus stimulus, luciferase, 10K MLSCN set (AID 602276;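 active = inhibition at or above 50% at 10 µM; inactive = inhibition below 50%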;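 note: firefly luciferase from ISG56 promoter only with Renilla not read in this screen; 0% = Sendai virus plus DMSO and 100% = medium plus DMSO without virus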); settings: HEK293 RL24 IRF3 luciferase reporter, at 10 µM, stronger effect = higher value
# [8] = inhibitors of poly I:C-induced TLR3 signaling, primary screen, cell-based, poly I:C stimulus, luciferase, 10K MLSCN set (AID 602277;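 active = inhibition of the reporter signal at or above 50%; inactive = inhibition below 50%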); settings: HEK293-TLR3 RL24 IRF3 luciferase reporter, at 10 µM, stronger effect = higher value
Structure (SMILES),cell count [1],inhibition [1],inhibition of aggregation [2],nuclei count [2] [%],inhibition [3],nuclei count [3] [%],fluorescence slope [4],NADPH fluorescence slope [5],fluorescence slope [6],inhibition [7],inhibition [8]
CN(C)CCSc1nnc2sc3ccccc3n12,599,-5% (inactive),-2.2% (inactive),105,-71.5% (inactive),110,-0.477 (inactive),-5.9e-05 (inactive),0.00534 (inactive),-0.357% (inactive),12.6% (inactive)
COc1ccc(OC(C)C(=O)N2CC(C)OC(C)C2)cc1 (centres undefined),436,12.2% (inactive),-4.6% (inactive),97.2,-7.5% (inactive),120,-0.566 (inactive),1.5e-06 (inactive),0.00556 (inactive),14.1% (inactive),30.8% (inactive)
COC(=O)c1sc(NC(=O)COc2ccccc2OC)nc1C,368,-4.7% (inactive),-9.7% (inactive),96.7,-153% (inactive),122,-0.229 (inactive),-2.1e-05 (inactive),0.00636 (inactive),9.11% (inactive),2.53% (inactive)
O=C(CN1C(=O)c2ccccc2C1=O)NCC1COc2ccccc2O1 (centres undefined),403,-0.8% (inactive),12.6% (inactive),101,50.3% (inactive),75.3,-0.477 (inactive),9.2e-05 (inactive),0.00703 (inactive),-12.5% (inactive),-10.2% (inactive)
COCCOC(=O)C1=C(C)N=c2s/c(=C\c3cccs3)c(=O)n2C1c1cccs1 (centres undefined),331,-4.7% (inactive),-47% (inactive),98.1,-148% (inactive),110,-0.251 (inactive),-1.4e-05 (inactive),0.00423 (inactive),-5.37% (inactive),-16.7% (inactive)
CC(NC(=O)c1ccc(F)cc1)C(c1cccs1)N1CCN(C)CC1 (centres undefined),466,-7.5% (inactive),-8.9% (inactive),93.6,23% (inactive),92.2,-0.424 (inactive),-5e-05 (inactive),0.00581 (inactive),5.9% (inactive),15.9% (inactive)
CC(C)CC(=O)CN1C(=O)C2(OCCO2)c2ccccc21,490,-2.4% (inactive),22.6% (inactive),100,6.8% (inactive),94.9,-0.231 (inactive),-1.2e-05 (inactive),0.00852 (inactive),17.6% (inactive),-9.91% (inactive)
CN1C(=O)NC(NC(=O)C2CCCCC2)(C(F)(F)F)C1=O (centres undefined),650,1.4% (inactive),0.6% (inactive),97.1,3.3% (inactive),99.5,-0.579 (inactive),-2.4e-05 (inactive),0.0049 (inactive),17% (inactive),17.5% (inactive)
CCn1c(=O)n(CC(=O)NCc2ccccc2OC)c(=O)c2ccccc21,467,-30.1% (inactive),-16.5% (inactive),100,-106% (inactive),92,-0.555 (inactive),-4.7e-05 (inactive),0.00528 (inactive),18.2% (inactive),23.1% (inactive)
COCCNC(=O)Cn1nc(C(F)(F)F)c(Br)c1C,376,1.1% (inactive),19.5% (inactive),65.4,0.5% (inactive),92,-0.548 (inactive),-4.9e-05 (inactive),0.00551 (inactive),3.89% (inactive),20.6% (inactive)
Cc1ccc(C)c(S(=O)(=O)NCc2ccc(C(=O)N3CCN(C)CC3)cc2)c1,328,1.1% (inactive),27.1% (inactive),105,-101% (inactive),106,-0.332 (inactive),-4.8e-05 (inactive),0.00527 (inactive),3.27% (inactive),19.6% (inactive)
Cn1c2c(c(=O)[nH]c1=O)C(NC(=O)c1ccco1)(C(F)(F)F)C(=O)N2 (centres undefined),618,8.2% (inactive),-9.2% (inactive),108,-95% (inactive),135,-0.542 (inactive),-6.4e-05 (inactive),0.00391 (inactive),-2.84% (inactive),6.27% (inactive)
COCCNC(=O)C(C)OC(=O)c1nsc(Cl)c1Cl (centres undefined),551,-8.3% (inactive),0.5% (inactive),101,-45.1% (inactive),115,-0.317 (inactive),1e-05 (inactive),0.00545 (inactive),-6.04% (inactive),-22% (inactive)
O=C(Cn1cnc2sc(-c3ccccc3)cc2c1=O)N1CCOCC1,353,6.9% (inactive),15.6% (inactive),98.1,-123% (inactive),114,-0.445 (inactive),-4.1e-05 (inactive),0.00489 (inactive),6.22% (inactive),-5.03% (inactive)
